Laboratory results published in ChEMBL document CHEMBL1154190, “Development and screening of water-soluble analogues of progesterone and allopregnanolone in models of brain injury” (J Med Chem, 2009).

Tests used:
Rattus norvegicus = assay: Neuroprotective effect against traumatic brain injury-induced cerebral edema in rat assessed as decrease in edema level at 8 mg/kg administered intraperitoneally 1 hr post-TBI followed by second sc dose at 6 hrs post-TBI measured after 24 hrs relative to control; type: functional; design: scale not given: the % may be the effect or the level left; conditions: route intraperitoneal at 1 h, then subcutaneous at 6 h
Method in brief: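 Bilateral medial frontal cortex contusion made with a pneumatic impactor in rats under isoflurane (5% induction, 2% maintenance, N₂O/O₂), body temperature held with a heating blanket. Dosing: 8 mg/kg in 22.5% w/v 2-hydroxypropyl-β-cyclodextrin, IP at 1 h, then SC at 6 h. Sham and vehicle groups included. At 24 h, pentobarbital overdose; pericontusional tissue dried at 60 °C, 0.3 atm for 24 h. Water % = (wet−dry)/wet×100; decrease vs vehicle, mean ± SEM.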

[1] = Solubility in phosphate buffered saline; type: physicochemical
Method in brief: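 Compound added in small portions to phosphate buffered saline at room temperature with stirring until a visible saturation end point; solubility reported as mg/mL.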

[2] = Inhibition of glutamate-induced excitotoxicity in rat E18 cells assessed as reduction in cell death at 5 uM pretreated for 24 hrs before glutamate challenge measured after 24 hrs by MTT assay; type: functional
Method in brief: (§1)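 Rat E18 primary cortical cells cultured 8-10 days in neurobasal medium, pretreated 24 h with compound (tested at 0.1-80 μM, DMSO <5 μL/mL medium), then glutamate 0.5 μM (in PBS pH 7.4) added for a further 24 h with compound still present. Viability by MTT formazan photometry; reduction in cell death vs glutamate-only control, mean ± SEM, ANOVA/Dunnett, p < 0.05.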

[3] = Inhibition of glutamate-induced excitotoxicity in rat E18 cells assessed as reduction in cell death at 20 uM pretreated for 24 hrs before glutamate challenge measured after 24 hrs by MTT assay; type: functional
Method in brief: (§2)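 Rat E18 primary cortical neurons cultured 8-10 days in neurobasal medium, pretreated 24 h with compound (0.1-80 μM, DMSO, final DMSO <5 μL/mL), then glutamate 0.5 μM (in PBS pH 7.4) for 24 h with compound still present. Viability read by MTT formazan photometry; % reduction in cell death vs glutamate control, mean ± SEM, ANOVA with Dunnett's test.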

[4] = Inhibition of glutamate-induced excitotoxicity in rat E18 cells assessed as reduction in cell death at 80 uM pretreated for 24 hrs before glutamate challenge measured after 24 hrs by MTT assay; type: functional; method in brief: as §2
[5] = Inhibition of glutamate-induced excitotoxicity in rat E18 cells assessed as reduction in cell death at 10 uM pretreated for 24 hrs before glutamate challenge measured after 24 hrs by MTT assay; type: functional; method in brief: as §1
[6] = phosphate buffered saline, read-out: solubility

CC(=O)[C@H]1CC[C@H]2[C@@H]3CCC4=C/C(=N\OC(=O)[C@@H](N)C(C)C)CC[C@]4(C)[C@H]3CC[C@]12C.Cl
Activity (Rattus norvegicus): 75%
solubility [1, 6]: 15200 µg/mL
inhibition at 5 µM [2]: 34%

CC(=O)[C@H]1CC[C@H]2[C@@H]3CCC4=C/C(=N/OC(=O)[C@@H](N)C(C)C)CC[C@]4(C)[C@H]3CC[C@]12C.Cl
Activity (Rattus norvegicus): 57%
solubility ([1]; buffer): 13000 µg/mL
inhibition at 5 µM [2]: 27%

CC(=O)[C@H]1CC[C@H]2[C@@H]3CC[C@H]4C[C@H](OC(=O)[C@@H](N)C(C)C)CC[C@]4(C)[C@H]3CC[C@]12C.Cl
Activity (Rattus norvegicus): 49%
solubility [1, 6]: < 50 µg/mL

CC(=O)[C@H]1CC[C@H]2[C@@H]3CC[C@@H]4C[C@H](OC(=O)[C@@H](N)C(C)C)CC[C@]4(C)[C@H]3CC[C@]12C.Cl
Activity (Rattus norvegicus): 31%
solubility [1, 6]: 300 µg/mL

CC(=O)[C@H]1CC[C@H]2[C@@H]3CCC4=C[C@@H](OC(=O)[C@H](C)N)CC[C@]4(C)[C@H]3CC[C@]12C.Cl
solubility [1, 6]: 3340 µg/mL
inhibition at 5 µM [2]: 13%

CC(=O)[C@H]1CC[C@H]2[C@@H]3CCC4=C[C@@H](OC(=O)[C@@H](N)Cc5c[nH]c6ccccc56)CC[C@]4(C)[C@H]3CC[C@]12C
inhibition at 5 µM [2]: 1%

CC(=O)[C@H]1CC[C@H]2[C@@H]3CC[C@H]4C[C@@H](OC(=O)[C@@H](N)C(C)C)CC[C@]4(C)[C@H]3CC[C@]12C.Cl
Activity (Rattus norvegicus): 40%
solubility [1, 6]: < 50 µg/mL

CC(=O)[C@H]1CC[C@H]2[C@@H]3CCC4=CC(=O)CC[C@]4(C)[C@H]3CC[C@]12C [PROGESTERONE]
Activity (Rattus norvegicus): 60%
solubility [1, 6]: < 50 µg/mL
inhibition at 20 µM [3]: 42%
inhibition at 5 µM [2]: 4%

CC(=O)[C@H]1CC[C@H]2[C@@H]3CCC4=C[C@@H](OC(=O)[C@@H](N)C(C)C)CC[C@]4(C)[C@H]3CC[C@]12C.Cl
solubility [1, 6]: 3850 µg/mL
inhibition at 5 µM [2]: 8%

CC(=O)[C@H]1CC[C@H]2[C@@H]3CC[C@H]4C[C@H](O)CC[C@]4(C)[C@H]3CC[C@]12C [BREXANOLONE]
solubility [1, 6]: < 50 µg/mL
inhibition at 80 µM [4]: 40%
inhibition at 5 µM [2]: -3%

CC(=O)[C@H]1CC[C@H]2[C@@H]3CC[C@@H]4C[C@@H](OC(=O)[C@@H](N)C(C)C)CC[C@]4(C)[C@H]3CC[C@]12C.Cl
Activity (Rattus norvegicus): 11%
solubility [1, 6]: < 50 µg/mL

CC(=O)[C@H]1CC[C@H]2[C@@H]3CCC4=C[C@@H](OC(=O)[C@@H](N)Cc5ccccc5)CC[C@]4(C)[C@H]3CC[C@]12C.Cl
solubility [1, 6]: 610 µg/mL

CC(=O)[C@H]1CC[C@H]2[C@@H]3CCC4=C[C@@H](OC(=O)[C@@H]5CCCN5)CC[C@]4(C)[C@H]3CC[C@]12C.Cl
solubility [1, 6]: 1530 µg/mL
inhibition at 5 µM [2]: 15%

CC(C)[C@H](N)C(=O)O[C@@H](C)[C@H]1CC[C@H]2[C@@H]3CCC4=CC(=O)CC[C@]4(C)[C@H]3CC[C@]12C
inhibition at 5 µM [2]: 23%
inhibition at 10 µM [5]: 30%
